Experimental data as given in ChEMBL document CHEMBL1152556, “Omega-conotoxin GVIA mimetics based on an anthranilamide core: effect of variation in ammonium side chain lengths and incorporation of fluorine” (Bioorg Med Chem, 2009).

Biological target: Voltage-dependent N-type calcium channel subunit alpha-1B (Rattus norvegicus, UniProt Q02294)
Assay: Displacement of [125I]GVIA from Cav2.2 channel in rat brain by scintillation counting
Assay type: tissue-based
Details: not given; call rule not given here
Outline: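 Radioligand displacement run in triplicate at room temperature on crude rat brain membrane (8 lg per well, added last) with 125I-GVIA tracer. Buffer: 20 mM HEPES, 75 mM NaCl, 0.2 mM EDTA, 0.2 mM EGTA, leupeptin, aprotinin, 0.1% BSA, pH 7.4. Shaken 1 h, then filtered on PEI-soaked glass fibre and washed with HEPES/125 mM NaCl, pH 7.4. Filter-bound counts read.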

Sequence of Voltage-dependent N-type calcium channel subunit alpha-1B (Q02294 whole entry): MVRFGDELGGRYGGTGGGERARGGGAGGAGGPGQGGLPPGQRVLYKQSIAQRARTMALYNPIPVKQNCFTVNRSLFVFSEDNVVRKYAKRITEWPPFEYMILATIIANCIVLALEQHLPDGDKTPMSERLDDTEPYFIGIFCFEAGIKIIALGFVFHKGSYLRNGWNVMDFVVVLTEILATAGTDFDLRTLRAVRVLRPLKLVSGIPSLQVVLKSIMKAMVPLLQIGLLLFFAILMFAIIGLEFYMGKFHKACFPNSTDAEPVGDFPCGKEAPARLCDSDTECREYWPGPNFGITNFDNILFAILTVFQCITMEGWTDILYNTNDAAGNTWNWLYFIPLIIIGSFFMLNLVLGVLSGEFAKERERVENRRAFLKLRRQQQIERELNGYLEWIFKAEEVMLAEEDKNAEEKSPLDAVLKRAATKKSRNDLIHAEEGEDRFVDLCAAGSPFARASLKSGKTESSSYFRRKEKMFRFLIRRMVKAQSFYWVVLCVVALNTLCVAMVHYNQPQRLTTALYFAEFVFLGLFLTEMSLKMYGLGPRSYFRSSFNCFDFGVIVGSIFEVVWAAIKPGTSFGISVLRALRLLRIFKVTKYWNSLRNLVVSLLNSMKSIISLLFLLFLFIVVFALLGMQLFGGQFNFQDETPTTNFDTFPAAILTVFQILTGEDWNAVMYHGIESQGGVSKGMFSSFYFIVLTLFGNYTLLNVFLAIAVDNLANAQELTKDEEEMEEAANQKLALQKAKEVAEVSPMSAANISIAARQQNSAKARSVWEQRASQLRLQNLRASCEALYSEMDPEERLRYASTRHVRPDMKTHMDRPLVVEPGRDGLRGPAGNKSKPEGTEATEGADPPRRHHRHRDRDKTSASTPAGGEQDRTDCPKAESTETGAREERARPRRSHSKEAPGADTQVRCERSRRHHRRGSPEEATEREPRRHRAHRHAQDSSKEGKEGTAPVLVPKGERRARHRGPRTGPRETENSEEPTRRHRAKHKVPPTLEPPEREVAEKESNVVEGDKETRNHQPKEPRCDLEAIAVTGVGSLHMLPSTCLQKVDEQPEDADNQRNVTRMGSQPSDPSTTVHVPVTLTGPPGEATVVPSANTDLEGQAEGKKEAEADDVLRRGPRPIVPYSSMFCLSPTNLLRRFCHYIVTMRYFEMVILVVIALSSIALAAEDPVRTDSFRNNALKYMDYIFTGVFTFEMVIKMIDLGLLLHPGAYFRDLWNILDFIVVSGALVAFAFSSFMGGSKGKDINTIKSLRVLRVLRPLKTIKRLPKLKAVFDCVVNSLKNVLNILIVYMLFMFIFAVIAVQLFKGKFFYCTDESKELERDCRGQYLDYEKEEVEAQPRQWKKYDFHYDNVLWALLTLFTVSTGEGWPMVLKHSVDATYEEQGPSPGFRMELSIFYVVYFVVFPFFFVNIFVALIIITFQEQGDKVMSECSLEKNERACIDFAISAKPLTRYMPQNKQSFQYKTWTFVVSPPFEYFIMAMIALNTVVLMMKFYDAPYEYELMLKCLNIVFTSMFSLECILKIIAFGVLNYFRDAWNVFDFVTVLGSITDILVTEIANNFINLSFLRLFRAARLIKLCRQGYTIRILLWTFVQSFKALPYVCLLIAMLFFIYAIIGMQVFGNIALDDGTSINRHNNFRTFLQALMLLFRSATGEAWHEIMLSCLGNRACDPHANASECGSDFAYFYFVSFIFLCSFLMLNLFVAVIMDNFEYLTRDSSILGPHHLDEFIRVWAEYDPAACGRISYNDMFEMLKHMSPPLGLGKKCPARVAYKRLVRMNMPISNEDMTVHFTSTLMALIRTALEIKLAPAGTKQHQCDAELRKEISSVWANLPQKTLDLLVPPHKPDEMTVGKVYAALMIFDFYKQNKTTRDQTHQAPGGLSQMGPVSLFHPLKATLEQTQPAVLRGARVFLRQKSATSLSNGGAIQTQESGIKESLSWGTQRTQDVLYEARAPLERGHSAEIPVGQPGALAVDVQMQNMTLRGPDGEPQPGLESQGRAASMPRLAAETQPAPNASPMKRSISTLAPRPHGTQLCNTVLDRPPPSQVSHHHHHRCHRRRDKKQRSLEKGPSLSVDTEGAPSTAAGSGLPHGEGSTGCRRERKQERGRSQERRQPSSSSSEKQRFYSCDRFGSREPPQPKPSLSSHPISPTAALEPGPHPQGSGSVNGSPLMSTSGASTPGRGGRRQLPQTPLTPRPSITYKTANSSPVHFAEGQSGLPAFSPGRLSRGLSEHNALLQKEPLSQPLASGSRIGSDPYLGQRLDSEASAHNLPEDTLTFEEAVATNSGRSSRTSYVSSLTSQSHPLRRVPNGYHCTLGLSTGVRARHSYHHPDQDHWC

SMILES | EC50
NCCCCCCCC(=O)Nc1ccc(OCCCN)cc1C(=O)Nc1ccc(Oc2ccc(O)cc2)cc1 | Not Active
NCCCCCCCC(=O)Nc1ccc(OCCCN)cc1C(=O)Nc1ccc(Oc2ccc(F)cc2)cc1 | Not Active

Same assay, conditions: read-out: EC50

SMILES | EC50
NC(N)=NCCCCCC(=O)Nc1ccc(OCCCN=C(N)N)cc1C(=O)Nc1ccc(Oc2ccccc2)cc1 | 16 µM
NCCCCCC(=O)Nc1ccc(OCCCN)cc1C(=O)Nc1ccc(Oc2ccccc2)cc1 | 107 µM
NC(N)=NCCCCCCCC(=O)Nc1ccc(OCCCN=C(N)N)cc1C(=O)Nc1ccc(Oc2ccc(F)cc2)cc1 | 6 µM
NC(N)=NCCCCCCCC(=O)Nc1ccc(OCCCCN=C(N)N)cc1C(=O)Nc1ccc(Oc2ccccc2)cc1 | 15 µM
NC(N)=NCCCCC(=O)Nc1ccc(OCCCN=C(N)N)cc1C(=O)Nc1ccc(Oc2ccccc2)cc1 | 116 µM
NC(N)=NCCCCCCCC(=O)Nc1ccc(OCCCN=C(N)N)cc1C(=O)Nc1ccc(Oc2ccccc2)cc1 | 13 µM
NC(N)=NCCCCCCCC(=O)Nc1ccc(OCCCN=C(N)N)cc1C(=O)Nc1ccc(Oc2ccc(O)cc2)cc1 | 16 µM
NCCCCCCCC(=O)Nc1ccc(OCCCCN)cc1C(=O)Nc1ccc(Oc2ccccc2)cc1 | 90 µM
NCCCCCC(=O)Nc1ccc(OCCCCN)cc1C(=O)Nc1ccc(Oc2ccccc2)cc1 | 99 µM
NCCCCC(=O)Nc1ccc(OCCCN)cc1C(=O)Nc1ccc(Oc2ccccc2)cc1 | 77 µM
NC(N)=NCCCCCC(=O)Nc1ccc(OCCCCN=C(N)N)cc1C(=O)Nc1ccc(Oc2ccccc2)cc1 | 17 µM
NCCCCCCCC(=O)Nc1ccc(OCCCN)cc1C(=O)Nc1ccc(Oc2ccccc2)cc1 | 72 µM
